Jurkat NFkB inh: lowers PMA/ionomycin-induced NF-kB signal in Jurkat cells | PMA/ionomycin-induced NF-kB luciferase reporter, luminescence | hit rate 0.53% among 330,000 | inhibition, % at 4 µM; in the data active means inhibition above about 50%
HSF1 activator: increases HSF-1 driven luciferase reporter signal. hit rate 1.7% among 300,000. activation, % at 9 µM. AID 504408. NIH3T3-HGL HSF-1 luciferase reporter, MG132, 8 h; 100% = twice DMSO control signal;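 active means mean replicate activation of at least 50% with a set share of replicates each reaching 50%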;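 further: 0% = median of the neutral control wells and 100% = twice that signal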
T cruzi inh: T. cruzi replication inhibition | T. cruzi beta-gal in NIH3T3, luminescence, 90 h | inhibition, % (concentration not given with the values) | hit rate 1.4% among 300,000;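 active means mean inhibition across valid replicates above about 55%, limit read from the data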;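 further: signal also drops with host cell toxicity which is not excluded here; 0% = plate median of DMSO wells and 100% = zero luminescence signal; higher percent means less beta-gal luminescence so fewer parasites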
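System: mouse NIH/3T3 fibroblasts infected with β-gal-expressing T. cruzi Tulahuen C4 / Input: NIH/3T3 cells, 5,000 per well / Buffer or medium: Low-serum DMEM with 2% FBS / Probe or stimulus: 5000 reporter trypomastigotes per well / Schedule: ≥90 h infection period, 3 h prior cell attachment / Measured by: GalScreen luminescence, 60 min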
697 NFkB inh: inhibitors of the PMA/ionomycin-induced NF-kB reporter in 697 B cells; 697 B-cell NF-kB luciferase reporter, 16 h; inhibition, % at 4 µM; hit rate 0.33% among 330,000; in the data active means inhibition above about 35%
HSF1 inh: HSF1 inhibition; NIH3T3-HGL HSE-luciferase, MG132-induced, luminescence 8 h; hits give low values; activity change, negative = inhibition, % at 7.5 µM (by protocol); hit rate 0.77% among 300,000;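 active means more than half of replicate wells show activity change below -50%, luminescence cut by over half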;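 further: luciferase reports HSF-1 transcriptional activity via heat shock element; 0% = median of DMSO wells and -100% = zero luminescence signal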
GPR7 antag: blocks human GPR7 receptor signaling. hit rate 1.1% among 290,000. inhibition, % at 4.4 µM. P48145. GPR7-expressing cells, fluorescence antagonist assay; in the data active means inhibition above about 16%, passing the limit was not always enough;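 further: cells stimulated with the agonist NPW; 0% = agonist with vehicle and 100% = vehicle without agonist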
Target sequence (P48145 whole entry, looked up): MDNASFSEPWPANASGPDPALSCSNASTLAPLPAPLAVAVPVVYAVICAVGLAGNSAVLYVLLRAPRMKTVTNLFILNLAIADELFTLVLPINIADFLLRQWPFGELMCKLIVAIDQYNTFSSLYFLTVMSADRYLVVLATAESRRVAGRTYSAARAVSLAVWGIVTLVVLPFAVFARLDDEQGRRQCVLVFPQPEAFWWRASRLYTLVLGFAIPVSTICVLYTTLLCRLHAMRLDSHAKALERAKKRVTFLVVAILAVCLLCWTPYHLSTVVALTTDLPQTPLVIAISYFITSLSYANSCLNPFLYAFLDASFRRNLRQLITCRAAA
697 NFkB conf: lowers PMA/ionomycin-induced NF-kB signal in 697 B cells; shares compounds with 697 NFkB inh; 697 B-cell NF-kB luciferase, 16 h; inhibition, % at 4 µM; hit rate 35% among 2,000; in the data active means inhibition mostly above about 28%, no sharp cut-off; inactive means mostly below about 22%
* marks the source's active call; other numbers are inactive results. Compounds with a hit are over-represented: about 4.8% of the library has one in this group of screens.

Cc1ccc(N=C/C(C(=O)C(F)(F)F)=C(\O)c2cccs2)cc1 was read as Jurkat NFkB inh -99.9, HSF1 activator -1.8, T cruzi inh 17.3, 697 NFkB inh -359.5, HSF1 inh 4.6, GPR7 antag 0.1 and 697 NFkB conf -148.4.
COc1cc(OC)c(OC)cc1CNC(=O)c1ccc(COc2ccccc2)cc1 was read as Jurkat NFkB inh -0.7, HSF1 activator 4.7, T cruzi inh 12.8, 697 NFkB inh -19.2, HSF1 inh -0.3 and GPR7 antag 2.5.
Screening CCC(=O)N(Cc1ccco1)c1nc(-c2ccc(OC)cc2)cs1 returned Jurkat NFkB inh -38.0, HSF1 activator 6.5, T cruzi inh 9.8, 697 NFkB inh -5.6, HSF1 inh 2.7 and GPR7 antag -1.3.
For CC(C)(C)c1cc(OC(=O)C2CCCC2)ccc1O the results were Jurkat NFkB inh -25.1, HSF1 activator -6.0, T cruzi inh -16.4, 697 NFkB inh -60.7, HSF1 inh -0.6 and GPR7 antag -1.9.
Cc1nnc2c3ccccc3c(-c3ccccc3)nn12 was read as Jurkat NFkB inh -7.2, HSF1 activator 15.5, T cruzi inh -30.6, 697 NFkB inh 43.4*, HSF1 inh 9.3, GPR7 antag -4.0 and 697 NFkB conf 32.2*.
Cc1ccc(-c2nn3c(C)nnc3c3ccccc23)cc1S(=O)(=O)NC(C)(C)CO was read as Jurkat NFkB inh -0.9, HSF1 activator 31.5, T cruzi inh -1.4, 697 NFkB inh 35.6*, HSF1 inh 18.8, GPR7 antag -2.9 and 697 NFkB conf 61.5*.
Cc1ccc(C(=S)N2CCCCCC2)cc1 was read as Jurkat NFkB inh -0.6, HSF1 activator -2.3, T cruzi inh -9.2, 697 NFkB inh -13.7, HSF1 inh -4.8 and GPR7 antag -11.0.
CCOC(=O)C(Cc1ccccc1)C(=O)NCc1cccnc1 (stereo not given) was read as Jurkat NFkB inh -4.8, HSF1 activator 16.3, T cruzi inh -7.7, 697 NFkB inh 10.8, HSF1 inh 1.2 and GPR7 antag -3.8.
Screening CCn1cc(C(=O)O)c(=O)c2cc(F)c(N3CCN(C(=S)NC(=O)c4ccc(Br)cc4)CC3)cc21 returned Jurkat NFkB inh -21.1, HSF1 activator -0.5, T cruzi inh -16.3, 697 NFkB inh 38.2*, HSF1 inh -5.3, GPR7 antag -10.1 and 697 NFkB conf 11.2.
N#Cc1cc(-c2ccccc2)cnc1Sc1ccc(Cl)cc1 was read as Jurkat NFkB inh 0.3, HSF1 activator 19.7, T cruzi inh 32.3, 697 NFkB inh 2.8, HSF1 inh 2.2 and GPR7 antag -7.2.
`O=C(O)CCc1nn2c3ccccc3n(Cc3ccccc3F)c2nc1=O` gave Jurkat NFkB inh -20.5, HSF1 activator -9.4, T cruzi inh -7.3, 697 NFkB inh 40.5*, HSF1 inh -5.8, GPR7 antag -12.3 and 697 NFkB conf -10.7.
Screening Cc1nn2cc(-c3ccc(-c4ccccc4)cc3)nc2s1 returned Jurkat NFkB inh -107.3, HSF1 activator 10.5, T cruzi inh 3.7, 697 NFkB inh -330.9, HSF1 inh -6.6, GPR7 antag -0.3 and 697 NFkB conf -328.5.
`COc1cc(OC)c(/C=N/NC(N)=S)cc1Br` gave Jurkat NFkB inh -8.7, HSF1 activator -9.0, T cruzi inh 19.3, 697 NFkB inh 55.2*, HSF1 inh -1.2, GPR7 antag 14.6 and 697 NFkB conf 18.0*.
For Clc1ccc(-c2cn3cc(Cl)ccc3n2)cc1 the results were Jurkat NFkB inh -104.2, HSF1 activator 45.0, T cruzi inh 7.6, 697 NFkB inh -312.5, HSF1 inh 17.7, GPR7 antag 6.7 and 697 NFkB conf -380.6.
`Clc1ccccc1Cc1noc(CN2CCN(c3cnccn3)CC2)n1` gave Jurkat NFkB inh -11.7, HSF1 activator 12.2, T cruzi inh 2.7, 697 NFkB inh 7.3, HSF1 inh -5.1 and GPR7 antag -3.0.
`COc1ccc(C(=O)Nc2ccccc2C(=O)N/N=C/c2cccc3ccccc23)cc1` gave Jurkat NFkB inh -49.6, HSF1 activator -76.3, T cruzi inh 9.4, 697 NFkB inh -350.7, HSF1 inh -71.8*, GPR7 antag -7.7 and 697 NFkB conf -186.5.
Screening COc1cccc(C2C(C(=O)Nc3nc4ccccc4s3)=C(C)NC3=C2C(=O)CC(C)(C)C3)c1OC (stereo not given) returned Jurkat NFkB inh -11.0, HSF1 activator 24.5, T cruzi inh 9.0, 697 NFkB inh -10.8, HSF1 inh 18.8 and GPR7 antag -5.1.
`Cc1ccc(-n2nc3c(=O)n(CCCC(=O)NCc4cccc(F)c4)nc(C)c3c2C)cc1` gave Jurkat NFkB inh 38.5, HSF1 activator -34.9, T cruzi inh 5.5, 697 NFkB inh 16.9, HSF1 inh -21.4 and GPR7 antag 2.1.
Screening Cc1[nH]c2ccccc2c1C(C[N+](=O)[O-])c1ccco1 (stereo not given) returned Jurkat NFkB inh -2.0, HSF1 activator 18.2, T cruzi inh -1.8, 697 NFkB inh 5.4, HSF1 inh 6.6 and GPR7 antag -16.2.
For COc1ccc(C=C(C(C)=O)C(C)=O)cc1OC the results were Jurkat NFkB inh -8.5, HSF1 activator 16.2, T cruzi inh -1.8, 697 NFkB inh 42.7*, HSF1 inh 7.9, GPR7 antag -11.2 and 697 NFkB conf 30.3*.
COc1ccc(NC(=O)CN(C)C(=O)CCCN2C(=O)c3cccc4cccc(c34)C2=O)cc1 was read as Jurkat NFkB inh 1.7, HSF1 activator 21.8, T cruzi inh 3.6, 697 NFkB inh -1.3 and HSF1 inh 0.2.
COC(=O)c1c(-c2ccc(N(C)C)cc2)sc2ccc(OC)cc12 was read as Jurkat NFkB inh -6.4, 697 NFkB inh 53.1* and 697 NFkB conf 61.5*.
`COC(=O)c1ccccc1NC(=O)c1ccc(-c2ccc(Br)cc2)o1` gave Jurkat NFkB inh 6.6, HSF1 activator -57.2, T cruzi inh -4.5, 697 NFkB inh -367.2, HSF1 inh -48.0, GPR7 antag -1.7 and 697 NFkB conf -286.4.
CC(=O)c1ccc(NC(=O)c2ccc(CNc3c(N4CCCC4)c(=O)c3=O)cc2)cc1 was read as Jurkat NFkB inh 10.5, HSF1 activator -9.3, T cruzi inh -6.5, 697 NFkB inh 5.8, HSF1 inh 5.2 and GPR7 antag -7.6.
Screening O=C(CN1CCN(Cc2ccccc2)CC1)N/N=C/c1cccnc1 returned Jurkat NFkB inh -14.4, HSF1 activator -7.8, T cruzi inh 3.9, 697 NFkB inh 11.5, HSF1 inh 0.5 and GPR7 antag -12.0.
For COC(=O)c1[nH]c2ccc(C)cc2c1NC(=O)Nc1ccccc1OC the results were Jurkat NFkB inh 9.0, HSF1 activator 22.4, T cruzi inh -6.1, 697 NFkB inh 35.7*, HSF1 inh 14.6, GPR7 antag 1.2 and 697 NFkB conf 25.9*.
Screening CCOc1cc2nc(-c3ccc(OC)c(OC)c3)nc(N3CCOCC3)c2cc1OC returned Jurkat NFkB inh -40.1, HSF1 activator 3.6, T cruzi inh 34.7, 697 NFkB inh 44.6*, HSF1 inh -4.8, GPR7 antag -9.1 and 697 NFkB conf 38.3*.
